# Calls of active or inactive are those of the source. The rule behind the calls is not given here.
# How the values were obtained:
# MGC-803 = assay: Antiproliferative activity against human MGC803 cells after 72 hrs by MTT assay; format: functional, cell-based; settings: MGC-803, 72 h
# Method in brief: (§1)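 Cells in exponential growth plated at 3,000 per well, left 24 h, then medium replaced with fresh medium carrying a range of compound concentrations; 72 h exposure, MTT read at 570 nm.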
# HGC-27 [1] = assay: Antiproliferative activity against human HGC27 cells after 72 hrs by MTT assay; format: functional, cell-based; settings: HGC-27, 72 h; method in brief: as §1
# MCF7 = assay: Antiproliferative activity against human MCF7 cells after 72 hrs by MTT assay; format: functional, cell-based; settings: MCF7, 72 h; method in brief: as §1
# ECa-109 cell line = assay: Antiproliferative activity against human EC109 cells after 72 hrs by MTT assay; format: functional, cell-based; settings: ECa-109, 72 h; method in brief: as §1
# GES1 = assay: Cytotoxicity against human GES-1 cells assessed as reduction in cell viability after 72 hrs by MTT assay; format: cell-based; settings: GES1, 72 h
# Method in brief: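 Normal human gastric epithelial cells in exponential growth seeded at 3,000 cells/well, allowed 24 h, then medium replaced with fresh medium containing a range of compound concentrations. Exposure 72 h, then MTT, viability read at 570 nm.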
# [2] = Selectivity index, ratio of IC50 for human GES-1 cells to IC50 for human HGC27 cells; format: toxicity; settings: GES-1 cells and HGC27 cells, read-out: Ratio IC50
# Method in brief: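 GES-1 normal gastric epithelial cells and HGC-27 tested by the same MTT protocol (3,000 cells/well, 24 h attachment, 72 h exposure, 570 nm). SI calculated as IC50(GES-1)/IC50(HGC-27). IC50s are means ± SD of three independent experiments.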
# HGC-27 [3] = assay: Antimigratory activity in human HGC27 cells after 48 hrs by wound healing assay; format: functional, cell-based
# Method in brief: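 HGC-27 grown in 24-well plates, monolayer scratched with a 10 µL pipette tip, then exposed to compound at several concentrations. Wound closure photographed by inverted microscope after the incubation times stated.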
# HGC-27 [4] = assay: Inhibition of colony formation in human HGC27 cells at 4 uM after 9 days by crystal violet staining based assay; format: functional; settings: HGC-27, 216 h
# Method in brief: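 HGC-27 seeded at 1000 cells/well, 24 h, then fresh medium with compound for 9 days. PBS washes, 4% paraformaldehyde fixation, 0.1% crystal violet stain. Colonies (>10 cells) counted from images. Inhibition rate = (1 − treated count/control count) × 100%. Triplicate.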
# HGC-27 [5] = assay: Induction of apoptosis in human HGC27 cells assessed as cell rounding at 2 to 5 uM after 24 hrs by Hoechst 33258 staining-based fluorescence microscopy; format: functional
# Method in brief: (§2)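 HGC-27 at 2×10⁵/well attached overnight, exposed to compound at several concentrations for 24 h, then stained with Hoechst 33258 for 30 min in the dark. Morphology scored by fluorescence microscopy.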
# HGC-27 [6] = assay: Induction of apoptosis in human HGC27 cells assessed as chromatin shrinkage at 2 to 5 uM after 24 hrs by Hoechst 33258 staining-based fluorescence microscopy; format: functional, cell-based; method in brief: as §2
# HGC-27 [7] = assay: Induction of apoptosis in human HGC27 cells assessed as formation of apoptotic bodies at 2 to 5 uM after 24 hrs by Hoechst 33258 staining-based fluorescence microscopy; format: functional, cell-based; method in brief: as §2
# HGC-27 [8] = assay: Induction of apoptosis in human HGC27 cells after 24 hrs by Annexin-V-FITC/propidium iodide-double staining based flow cytometry; format: functional, cell-based
# HGC-27 [9] = assay: Induction of apoptosis in human HGC27 cells assessed as apoptotic cells at 1 uM after 24 hrs by Annexin-V-FITC/propidium iodide-double staining based flow cytometry (reference value: 1.8%); format: functional
# HGC-27 [10] = assay: Induction of apoptosis in human HGC27 cells assessed as apoptotic cells at 2 uM after 24 hrs by Annexin-V-FITC/propidium iodide-double staining based flow cytometry (reference value: 1.8%); format: functional
# HGC-27 [11] = assay: Induction of apoptosis in human HGC27 cells assessed as apoptotic cells at 5 uM after 24 hrs by Annexin-V-FITC/propidium iodide-double staining based flow cytometry (reference value: 1.8%); format: functional
# HGC-27 [12] = assay: Induction of apoptosis in human HGC27 cells assessed as increase in Bax expression after 24 hrs by Western blot analysis; format: functional, cell-based
# Method in brief: (§3)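 HGC-27 exposed to compound at several concentrations for 24 h, lysed in RIPA with protease inhibitors for 30 min, spun at 12,000 rpm for 10 min at 4 °C. Protein measured by BCA, run on SDS-PAGE, transferred to nitrocellulose. Blocked with 5% skim milk for 2 h, primary antibodies overnight at 4 °C, secondary 1:5000 for 2 h, ECL detection.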
# HGC-27 [13] = assay: Induction of apoptosis in human HGC27 cells assessed as decrease in Bcl2 expression up to 5 uM after 24 hrs by Western blot analysis; format: functional, cell-based; method in brief: as §3
# HGC-27 [14] = assay: Induction of apoptosis in human HGC27 cells assessed as increase in cleaved caspase 3 expression after 24 hrs by Western blot analysis; format: functional, cell-based; method in brief: as §3
# HGC-27 [15] = assay: Induction of apoptosis in human HGC27 cells assessed as increase in cleaved caspase 9 expression after 24 hrs by Western blot analysis; format: functional, cell-based; method in brief: as §3
SMILES,IC50 (MGC-803),IC50 (HGC-27 [1]),IC50 (MCF7),IC50 (ECa-109 cell line),also measured
CCCSc1nc(Sc2ncccn2)c2nc(Nc3ccccn3)sc2n1,11.2 µM,12.2 µM,> 64 µM,> 64 µM,–
CCCSc1nc(Sc2ccc(C)cc2)c2nc(Nc3ccccn3)sc2n1,> 64 µM,7.28 µM,34.2 µM,> 64 µM,–
CCCSc1nc(Sc2ncccn2)c2nc(Nc3ccccc3)sc2n1,9.82 µM,9.55 µM,13.2 µM,49.6 µM,–
CCCSc1nc(Sc2nccn2C)c2nc(Nc3ccccc3)sc2n1,30 µM,4.03 µM,> 64 µM,> 64 µM,–
CCCSc1nc(Sc2nccs2)c2nc(Nc3ccccc3)sc2n1,23.4 µM,2.21 µM,> 64 µM,> 64 µM,–
CCCSc1nc(Sc2nnnn2CCN(C)C)c2nc(Nc3ccccc3)sc2n1,18.5 µM,6.51 µM,14.5 µM,> 64 µM,–
Cc1ccc(Sc2nc(SCc3ccccc3)nc3sc(Nc4ccccc4)nc23)cc1,12.2 µM,1.22 µM,8.55 µM,2.69 µM,IC50 (GES1): 29.4 µM; selectivity ratio [2]: 24.1; Activity (HGC-27 [3]): Dose-dependent effect; inhibition at 4 µM (HGC-27 [4]): 79%; Activity (HGC-27 [5]): Active; Activity (HGC-27 [6]): Active; Activity (HGC-27 [7]): Active; Activity (HGC-27 [8]): Dose-dependent effect; Activity (HGC-27 [9]): 10.01%; Activity (HGC-27 [10]): 31.8%; Activity (HGC-27 [11]): 67.9%; Activity (HGC-27 [12]): Dose-dependent effect; Activity (HGC-27 [13]): Active; Activity (HGC-27 [14]): Dose-dependent effect; Activity (HGC-27 [15]): Dose-dependent effect
O=c1[nH]cc(F)c(=O)[nH]1 [FLUOROURACIL],–,11 µM,7.21 µM,5.01 µM,IC50 (GES1): 8.59 µM
CCCSc1nc(Sc2ccc(C)cc2)c2nc(Nc3ccccc3)sc2n1,4.73 µM,4.65 µM,> 64 µM,25 µM,–
CCCSc1nc(Sc2nnc(N)s2)c2nc(Nc3ccccc3)sc2n1,12.8 µM,> 64 µM,> 64 µM,> 64 µM,–
CCCSc1nc(Sc2nncs2)c2nc(Nc3ccccc3)sc2n1,10.7 µM,5.07 µM,8.55 µM,> 64 µM,–
CCCSc1nc(Sc2nncs2)c2nc(Nc3cccc4ccccc34)sc2n1,> 64 µM,22.7 µM,> 64 µM,> 64 µM,–
c1ccc(CSc2nc(Sc3nncs3)c3nc(Nc4ccccc4)sc3n2)cc1,> 64 µM,18.9 µM,38.7 µM,10.6 µM,–
CCCSc1nc(Sc2ccc(C)cc2)c2nc(Nc3cccc4ccccc34)sc2n1,46.2 µM,> 64 µM,> 64 µM,> 64 µM,–
CCCSc1nc(Sc2ccc(Cl)cc2)c2nc(Nc3ccccc3)sc2n1,9.33 µM,8.87 µM,44.2 µM,19.6 µM,–
CCCSc1nc(Sc2nncs2)c2nc(Nc3ccccn3)sc2n1,10.2 µM,18.2 µM,11.6 µM,> 64 µM,–
CCCSc1nc(Sc2nc3ccccc3s2)c2nc(Nc3ccccc3)sc2n1,14.2 µM,12.2 µM,> 64 µM,24.3 µM,–
CCCSc1nc(Sc2ccc(C)cc2)c2nc(Nc3cc(OC)c(OC)c(OC)c3)sc2n1,> 64 µM,6.03 µM,> 64 µM,23.9 µM,–

# Reference: ChEMBL document CHEMBL4130366, “Design, synthesis and antiproliferative activity of thiazolo[5,4-d]pyrimidine derivatives through the atom replacement strategy” (Eur J Med Chem, 2017)
